Results pooled from the literature.
Target: Mitogen-activated protein kinase kinase kinase 14 (MAP3K14, Homo sapiens, UniProt Q99558)

COc1cnc(Nc2cccc(S(N)(=O)=O)c2)nc1N1CCN(c2ccccc2)CC1 — remaining binding (binding; competition with immobilised ligand; 1 µM): 96%
Nc1cnc(N2CCc3cc(S(=O)(=O)Nc4c(F)cc(Cl)cc4F)cc(N4CCCC4=O)c32)nc1 — remaining binding (cell-free assay; competition with immobilised ligand; 1 µM): 75%
c1cnn2ncc(-c3ccnc(N4CCC45COC5)n3)c2c1 — remaining binding (binding; competition with immobilised ligand; 1 µM): 44%
CNCc1ccccc1-c1csc([C@@H](C)Nc2nc(C)nc3cc(OC)c(OC)cc23)c1 — remaining binding (cell-free assay; competition with immobilised ligand; 1 µM): 93%
CN(CCCC(F)(F)F)c1nccc(-c2cnn3ncccc23)n1 — remaining binding (binding; competition with immobilised ligand; 1 µM): 100%
FC(F)(F)Oc1cccc(-c2cnc3ccc(-c4ccncc4)nn23)c1 — remaining binding (cell-free assay; competition with immobilised ligand; 5 µM): 37%
Nc1ncc2c(n1)-c1c([nH]c3ccc(C#CC4CC4)cc13)CCCC2 — remaining binding (binding; competition with immobilised ligand; 1 µM): 73%
CN1CCN(c2cnc3c(C4CCN(C(=O)c5ccc(OC(F)(F)F)cc5N)CC4)ncnc3c2)CC1 — remaining binding (cell-free assay; competition with immobilised ligand; 1 µM): 100%
C[C@@H](c1ccc(-n2cnc3c(N)ncnc32)cc1)N1CCc2nn(C)c(Cc3ccccc3)c2C1=O — remaining binding (binding; competition with immobilised ligand; 0.1 µM): 100%
Cc1noc([C@H]2C[C@@H](c3ccc(C(F)(F)F)cc3)CN(C(=O)N3CCS(=O)(=O)C3)C2)n1 — remaining binding (cell-free assay; competition with immobilised ligand; 1 µM): 91%
Cc1cnn2ncc(-c3ccnc(N(C)C)n3)c2c1 — remaining binding (binding; 1 µM): 80%
O=C(Nc1c[nH]nc1C(=O)NC1CCNCC1)c1cc(F)cc(F)c1 — remaining binding (binding; competition with immobilised ligand; 1 µM): 100%
O=C(NCCCN1CCOCC1)c1ccc(Nc2nccc(-c3cc4ccccc4s3)n2)cc1 — remaining binding (binding; competition with immobilised ligand; 1 µM): 87%
C=CC(=O)N1CCC(C(=O)NCC(=O)N2CCN(c3nc(-c4cnc(N)nc4C(F)F)nc(N4CCOCC4)n3)CC2)CC1 — remaining binding (binding; competition with immobilised ligand; 1 µM): 89%
CN(C)c1nccc(-c2cnn3ncccc23)n1 — remaining binding (binding; competition with immobilised ligand; 1 µM): 74%
c1ccc(N2CCN(Cc3nc4ccccc4[nH]3)CC2)nc1 — remaining binding (binding; competition with immobilised ligand; 1 µM): 94%
C[C@H]1CCN(c2nccc(-c3cnn4ncccc34)n2)C1 — remaining binding (binding; competition with immobilised ligand; 1 µM): 82%
CCCCN(CCCC)C(=O)CN1C[C@@H](c2cc(OC)c3c(c2)OCO3)[C@H](C(=O)O)[C@H]1CC(C)(C)CCC — remaining binding (cell-free assay; competition with immobilised ligand; 1 µM): 100%
N[C@@H]1CCN(c2nccc(-c3cnn4ncccc34)n2)C1 — remaining binding (binding; 1 µM): 91%
O=C(c1ccc(Nc2ncc(Cl)c(-c3ccc(Cl)s3)n2)cc1)N1CCC(N2CCCC2)CC1 — remaining binding (binding; competition with immobilised ligand; 1 µM): 22%
